Test results reported in ChEMBL document CHEMBL4014308, “Amphiphilic Tobramycin-Lysine Conjugates Sensitize Multidrug Resistant Gram-Negative Bacteria to Rifampicin and Minocycline” (J Med Chem, 2017).
Activity calls are given as the source filed them. No cut-off for these calls is given here.

Tests used:
Type in all cases: functional
Pseudomonas aeruginosa [1] = assay: Induction of outer membrane permeabilization in Pseudomonas aeruginosa PAO1 at 32 ug/ml after 30 mins by CFDASE staining based fluorescence assay
Procedure, shortened: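 Log-phase PAO1 washed in PBS, brought to OD600 0.5 and loaded with 100 µM CFDASE for 30 min at 37 °C, then washed. Cells were exposed to agent for 30 min at 37 °C and supernatant fluorescence read at 488/520 nm. Untreated cells were subtracted; 1% Triton X-100 served as positive control.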

Staphylococcus aureus [2] = assay: Antibacterial activity against methicillin resistant Staphylococcus aureus ATCC 33592 after 18 hrs by microtiter dilution assay; conditions: ATCC 33592, 18 h
Procedure, shortened: (§1)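 Broth microdilution following CLSI guidelines. An overnight culture was adjusted to 0.5 McFarland in saline, then diluted 1:50 in Mueller-Hinton broth. This inoculum was added in equal volume to 2-fold serial dilutions of agent in MHB and incubated 18 h at 37 °C. MIC was the lowest concentration with no visible growth.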

Pseudomonas aeruginosa [3] = assay: Antibacterial activity against multidrug/extremely drug-resistant/colistin-resistant Pseudomonas aeruginosa isolate 91433 after 18 hrs by microtiter dilution assay; conditions: isolate 91433, 18 h; procedure, shortened: as §1
Klebsiella pneumoniae = assay: Antibacterial activity against Klebsiella pneumoniae ATCC 13883 after 18 hrs by microtiter dilution assay; conditions: ATCC 13883, 18 h
Procedure, shortened: (§2)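 Broth microdilution per CLSI. Overnight culture adjusted to 0.5 McFarland in saline, diluted 1:50 in Mueller-Hinton broth, and added to an equal volume of 2-fold serial compound dilutions in MHB. Incubated 18 h at 37 °C. MIC taken as the lowest concentration with no visible growth.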

Pseudomonas aeruginosa [4] = assay: Antibacterial activity against gentamicin-resistant Pseudomonas aeruginosa isolate CAN-ICU 62308 after 18 hrs by microtiter dilution assay; conditions: isolate CAN-ICU 62308, 18 h; procedure, shortened: as §1
Streptococcus pneumoniae = assay: Antibacterial activity against Streptococcus pneumoniae ATCC 49619 after 18 hrs by microtiter dilution assay; conditions: ATCC 49619, 18 h; procedure, shortened: as §2
Pseudomonas aeruginosa [5] = assay: Disruption of proton motive force in Pseudomonas aeruginosa PAO1 cytoplasmic membrane assessed as repression of bacterial swimming motility after 20 hrs
Procedure, shortened: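 Swim plates of 0.3% agar with tryptone 5 g/L and NaCl 2.5 g/L, agent mixed into the medium and plates dried 2 h. PAO1 at 1.0 McFarland in 0.85% saline was point-inoculated at the center, and plates incubated 20 h at 37 °C before swim diameter was imaged.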

Pseudomonas aeruginosa [6] = assay: Antibacterial activity against multidrug/extremely drug-resistant/colistin-susceptible Pseudomonas aeruginosa isolate 100036 after 18 hrs by microtiter dilution assay; conditions: isolate 100036, 18 h; procedure, shortened: as §1
Enterococcus faecium = assay: Antibacterial activity against Enterococcus faecium ATCC 27270 after 18 hrs by microtiter dilution assay; conditions: ATCC 27270, 18 h; procedure, shortened: as §2
Pseudomonas aeruginosa [7] = assay: Antibacterial activity against multidrug/extremely drug-resistant/colistin-susceptible Pseudomonas aeruginosa isolate P264-104354 after 18 hrs by microtiter dilution assay; conditions: isolate P264-104354, 18 h; procedure, shortened: as §1
[8] = system: Staphylococcus epidermidis; assay: Antibacterial activity against methicillin-susceptible Staphylococcus epidermidis isolate CANWARD-2008 81388 after 18 hrs by microtiter dilution assay; conditions: isolate CANWARD-2008 81388, 18 h; procedure, shortened: as §1
Escherichia coli [9] = assay: Antibacterial activity against amikacin-resistant Escherichia coli isolate CAN-ICU 63074 after 18 hrs by microtiter dilution assay; conditions: isolate CAN-ICU 63074, 18 h; procedure, shortened: as §1
Escherichia coli [10] = assay: Antibacterial activity against Escherichia coli ATCC 25922 after 18 hrs by microtiter dilution assay; conditions: ATCC 25922, 18 h; procedure, shortened: as §1
Pseudomonas aeruginosa [11] = assay: Antibacterial activity against multidrug/extremely drug-resistant/colistin-resistant Pseudomonas aeruginosa isolate 101243 after 18 hrs by microtiter dilution assay; conditions: isolate 101243, 18 h; procedure, shortened: as §1
Escherichia coli [12] = assay: Antibacterial activity against gentamicin/tobramycin/ciprofloxacin-resistant Escherichia coli isolate CANWARD-2011 97615 harboring AAC3-2A after 18 hrs by microtiter dilution assay; conditions: isolate CANWARD-2011 97615, 18 h; procedure, shortened: as §1
Pseudomonas aeruginosa [13] = assay: Antibacterial activity against multidrug/extremely drug-resistant/colistin-susceptible Pseudomonas aeruginosa isolate 101885 after 18 hrs by microtiter dilution assay; conditions: isolate 101885, 18 h; procedure, shortened: as §1
Escherichia coli [14] = assay: Antibacterial activity against gentamicin-resistant Escherichia coli isolate CAN-ICU 61714 after 18 hrs by microtiter dilution assay; conditions: isolate CAN-ICU 61714, 18 h; procedure, shortened: as §1
Pseudomonas aeruginosa [15] = assay: Antibacterial activity against Pseudomonas aeruginosa PAO1 after 18 hrs by microtiter dilution assay; conditions: PAO1, 18 h; procedure, shortened: as §1
[16] = system: Staphylococcus epidermidis; assay: Antibacterial activity against methicillin-resistant Staphylococcus epidermidis isolate CAN-ICU 61589 after 18 hrs by microtiter dilution assay; conditions: isolate CAN-ICU 61589, 18 h; procedure, shortened: as §1
Pseudomonas aeruginosa [17] = assay: Antibacterial activity against Pseudomonas aeruginosa ATCC 27853 after 18 hrs by microtiter dilution assay; conditions: ATCC 27853, 18 h; procedure, shortened: as §2
Enterococcus faecalis = assay: Antibacterial activity against Enterococcus faecalis ATCC 29212 after 18 hrs by microtiter dilution assay; conditions: ATCC 29212, 18 h; procedure, shortened: as §2
Pseudomonas aeruginosa [18] = assay: Synergistic antibacterial activity against Pseudomonas aeruginosa PAO1 after 18 hrs in presence of rifampicin by checkerboard assay
Procedure, shortened: (§3)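 Checkerboard in MHB: antibiotic diluted along one axis and adjuvant along the other (10 × 7 matrix). Inoculum was a 1:50 dilution in MHB of a 0.5 McFarland saline suspension; incubated 18 h at 37 °C. Each FIC = concentration in the no-growth well divided by the MIC alone; FIC index = sum of both FICs. ≤0.5 synergy, 0.5–4 no interaction, ≥4 antagonism.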

Pseudomonas aeruginosa [19] = assay: Synergistic antibacterial activity against Pseudomonas aeruginosa PAO1 after 18 hrs in presence of minocycline by checkerboard assay; procedure, shortened: as §3
Staphylococcus aureus [20] = assay: Antibacterial activity against Staphylococcus aureus ATCC 29213 after 18 hrs by microtiter dilution assay; conditions: ATCC 29213, 18 h; procedure, shortened: as §1
Acinetobacter baumannii = assay: Antibacterial activity against Acinetobacter baumannii isolate CAN-ICU 63169 after 18 hrs by microtiter dilution assay; conditions: isolate CAN-ICU 63169, 18 h; procedure, shortened: as §2
Pseudomonas aeruginosa [21] = assay: Induction of cytoplasmic membrane depolarization in Pseudomonas aeruginosa PAO1 up to 1200 secs by diSC3-5 staining based fluorescence assay
Procedure, shortened: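 Mid-log PAO1 washed in 5 mM HEPES pH 7.4 with 20 mM glucose and resuspended to OD600 0.05. Cells were loaded with 0.2 mM EDTA and 0.4 µM diSC3-5 for 2 h at 37 °C in the dark, then equilibrated with 100 mM KCl for 30 min. Agent was added and fluorescence followed at 622/670 nm; agents tested at 32 µg/mL.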

Pseudomonas aeruginosa [22] = assay: Antibacterial activity against multidrug/extremely drug-resistant/colistin-susceptible Pseudomonas aeruginosa isolate P262-101856 after 18 hrs by microtiter dilution assay; conditions: isolate P262-101856, 18 h; procedure, shortened: as §1
Pseudomonas aeruginosa [23] = assay: Antibacterial activity against multidrug/extremely drug-resistant/colistin-susceptible Pseudomonas aeruginosa isolate P259-96918 after 18 hrs by microtiter dilution assay; conditions: isolate P259-96918, 18 h; procedure, shortened: as §1
Pseudomonas aeruginosa [24] = assay: Antibacterial activity against gentamicin/tobramycin-resistant Pseudomonas aeruginosa isolate CANWARD-2011 96846 after 18 hrs by microtiter dilution assay; conditions: isolate CANWARD-2011 96846, 18 h; procedure, shortened: as §1
[25] = system: Stenotrophomonas maltophilia; assay: Antibacterial activity against Stenotrophomonas maltophilia isolate CAN-ICU 62584 after 18 hrs by microtiter dilution assay; conditions: isolate CAN-ICU 62584, 18 h; procedure, shortened: as §2

CCCCCCCCCCCCN(Cc1c2ccccc2c(Cl)c2ccccc12)C(=O)[C@@H](N)CCCCN.O=C(O)C(F)(F)F.O=C(O)C(F)(F)F
Activity (Pseudomonas aeruginosa [1]): inactive | MIC (Staphylococcus aureus [2]): 64 µg/mL | MIC (Pseudomonas aeruginosa [3]): 256 µg/mL | MIC (Klebsiella pneumoniae): > 128 µg/mL | MIC (Pseudomonas aeruginosa [4]): 128 µg/mL | MIC (Streptococcus pneumoniae): 32 µg/mL | Activity (Pseudomonas aeruginosa [5]): Dose-dependent effect | MIC (Pseudomonas aeruginosa [6]): 256 µg/mL | MIC (Enterococcus faecium): 8 µg/mL | MIC (Pseudomonas aeruginosa [7]): 128 µg/mL | MIC [8]: 8 µg/mL | MIC (Escherichia coli [9]): 64 µg/mL | MIC (Escherichia coli [10]): 64 µg/mL | MIC (Pseudomonas aeruginosa [11]): 64 µg/mL | MIC (Escherichia coli [12]): 64 µg/mL | MIC (Pseudomonas aeruginosa [13]): 128 µg/mL | MIC (Escherichia coli [14]): 128 µg/mL | MIC (Pseudomonas aeruginosa [15]): 256 µg/mL | MIC [16]: 8 µg/mL | MIC (Pseudomonas aeruginosa [17]): > 128 µg/mL | MIC (Enterococcus faecalis): 32 µg/mL | Activity (Pseudomonas aeruginosa [18]): inactive | Activity (Pseudomonas aeruginosa [19]): inactive | MIC (Staphylococcus aureus [20]): 32 µg/mL | MIC (Acinetobacter baumannii): 128 µg/mL | Activity (Pseudomonas aeruginosa [21]): Dose-dependent effect | MIC (Pseudomonas aeruginosa [22]): 128 µg/mL | MIC (Pseudomonas aeruginosa [23]): 64 µg/mL | MIC (Pseudomonas aeruginosa [24]): > 128 µg/mL | MIC [25]: > 128 µg/mL
